Measurements: ChEMBL document CHEMBL1125251, “4'-Hydroxy-3-methoxyflavones with potent antipicornavirus activity” (J Med Chem, 1991)
Values after ≈ are worked out from the molar mass of the structure shown.

What was measured:
Enterovirus C [1] = assay: The ratio of the poliovirus viral titer of the virus control (reduction factor) to the viral titer in the presence of the maximal non-toxic dose (RF MNTD); assay type: functional
Procedure, shortened: (§1)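 Poliovirus type 1 Brunhilde 1A/S3 in Vero monolayers. Serial 10-fold virus dilutions adsorbed 1 h at 37 °C, then serial 2-fold compound dilutions were added. Incubated at 37 °C and scored for CPE by light microscopy, with a 3-day readout. Titer reduction is control/treated TCD50/mL. ED99 is the minimum concentration inhibiting 99% of virus. Virus, cell and compound controls were included.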

Enterovirus C [2] = assay: Maximal non-toxic dose (MNTD) that shows antiviral activity.; assay type: functional
Procedure, shortened: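 End-point titration. Poliovirus type 1 Brunhilde was run in Vero cells at 37 °C with a 3-day read. Rhinovirus 15 was run in human skin fibroblasts at 33 °C with a 7-day read. Monolayers got serial 10-fold virus dilutions and adsorbed 1 h at 37 °C, then serial 2-fold compound dilutions (DMSO stock in maintenance medium). CPE was read by light microscopy. RF = control titer (TCD50/mL) / titer at maximal nontoxic dose.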

Enterovirus C [3] = assay: Minimum drug concentration at which 99% of the polio virus is inhibited; assay type: functional; procedure, shortened: as §1
[4] = Cytotoxic dose at which 50% growth of normal cells is inhibited; assay type: cell-based; details: chlorocebus sabaeus, Vero cells; read-out: CyD50
Procedure, shortened: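 Cell-growth cytotoxicity in Vero cells or human skin fibroblasts. Serial 2-fold dilutions in M-199 with 6% newborn calf serum were added in quadruplicate to 10⁶ cells and held 6 days at 37 °C. Cells were trypsinized, counted and reseeded with compound, repeated five times. Generation time was calculated per concentration. CyD50 = lowest concentration at least doubling generation time versus untreated cells.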

[5] = Therapeutic Index measured as the ratio of CyD50(polio) / ED99(polio) values; assay type: organism-based; details: enterovirus c; read-out: Therapeutic index 99
Procedure, shortened: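 TI99 = CyD50/ED99 for poliovirus. ED99 came from end-point titration in Vero cells at 37 °C over 3 days. CyD50 came from Vero cell growth: 10⁶ cells were given serial 2-fold compound dilutions in quadruplicate for 6 days at 37 °C, then trypsinized, counted and reseeded, repeated five times. Generation time was calculated per concentration.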

Human rhinovirus sp. [6] = assay: Minimum drug concentration at which 99% of the rhino virus is inhibited.; assay type: functional
Procedure, shortened: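 End-point titration with rhinovirus type 15 on human skin fibroblast monolayers. Cells were infected with serial 10-fold virus dilutions and allowed 1 h adsorption at 37 °C. Serial 2-fold compound dilutions were then added and plates incubated at 33 °C. CPE was read daily by light microscopy for at least 1 week, titres as TCD50/mL. ED99 = minimum concentration inhibiting 99% of virus.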

Human rhinovirus sp. [7] = assay: Cytotoxic dose at which 50% growth of normal cells is inhibited against rhino virus infection.; assay type: functional
Procedure, shortened: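 Human skin fibroblasts, 10⁶ cells per flask, given serial 2-fold dilutions in quadruplicate in M-199 with 6% newborn calf serum and held 6 days at 37 °C. Cells were trypsinized, counted in a chamber and reseeded with compound over five repeat cycles. CyD50 = lowest concentration at least doubling cell generation time relative to untreated control.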

[8] = Therapeutic Index measured as the ratio of CyD50 (rhino) / ED99 (rhino) values.; details: read-out: Therapeutic index 99
Procedure, shortened: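 TI99 = CyD50/ED99 for rhinovirus 15. ED99 came from end-point titration in human skin fibroblasts at 33 °C over 7 days. CyD50 came from fibroblast growth: 10⁶ cells were given serial 2-fold compound dilutions in quadruplicate for 6 days at 37 °C, then counted and reseeded, repeated five times. Generation time was calculated per concentration.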

Enterovirus C [9] = assay: Minimal dose which produces titer reduction at 10 ug/mL (mD RF10e3); assay type: functional

| SMILES | Reduction factor (Enterovirus C [1]) | Max non-toxic dose (Enterovirus C [2]) [µg/mL] | ED99 (Enterovirus C [3]) [µg/mL] | CC50 [4] [µg/mL] | selectivity ratio [5] | ED99 (Human rhinovirus sp. [6]) [µg/mL] | CyD50 (Human rhinovirus sp. [7]) [µg/mL] | selectivity ratio [8] | Minimal dose (Enterovirus C [9]) [µg/mL] |
| --- | --- | --- | --- | --- | --- | --- | --- | --- | --- |
| COc1c(-c2ccc(O)cc2)oc2cc(F)ccc2c1=O | 1000 | 10 | 10 | 25 (≈ 87.3 µM) | 2.5 |  |  |  |  |
| COc1c(-c2ccc(O)cc2)oc2ccc(C(C)C)cc2c1=O |  | 5 | 5 | 10 (≈ 32.2 µM) | 2 | 10 | 10 | 1 |  |
| COc1c(-c2ccc(O)c(O)c2)oc2cc(O)cc(O)c2c1=O [3-O-METHYLQUERCETIN] | 1000000 | 20 | 0.3 | 5 (≈ 15.8 µM) | 16.7 |  |  |  | 0.5 |
| COc1c(-c2ccc(O)cc2)oc2c(OC)cccc2c1=O | 1000000 | 50 | 20 | 25 (≈ 83.8 µM) | 1.25 |  |  |  | 2.5 |
| COc1c(-c2ccc(O)cc2)oc2c(C)cc(Cl)cc2c1=O | 1 | 25 | >50 | 50 (≈ 158 µM) | < 1 |  |  |  |  |
| COc1ccc(-c2oc3c(OC)c(OC)c(OC)c(OC)c3c(=O)c2OC)cc1OC [3,5,6,7,8,3',4'-HEPTAMETHOXYFLAVONE] | 100000 | 50 |  |  |  |  |  |  | 25 |
| Cc1ccc2c(=O)c(Cl)c(-c3ccc(O)cc3)oc2c1 |  |  |  | 50 (≈ 174 µM) |  | 20 | 50 |  |  |
| COc1c(-c2ccc(O)cc2)oc2ccccc2c1=O | 100000 | 15 | 6 | 10 (≈ 37.3 µM) | 1.7 |  |  |  | 6 |
| COc1ccc(-c2oc3cc(O)c(OC)c(O)c3c(=O)c2OC)cc1 [SANTIN] | 1 | 100 |  |  |  |  |  |  |  |
| COc1ccc(-c2oc3ccc(OC)cc3c(=O)c2OC)cc1 |  | 50 |  | 100 (≈ 320 µM) | 2 | 50 | 100 |  |  |
| COc1c(-c2ccc(O)cc2)oc2cc(O)cc(O)c2c1=O [ISOKAEMPFERIDE] | 1000000 | 10 | 0.2 | 10 (≈ 33.3 µM) | 50 |  |  |  | 0.25 |
| COc1ccc(-c2oc3cc(OC)c(OC)cc3c(=O)c2OC)cc1OC | 10000 | 50 |  |  |  |  |  |  | 50 |
| COc1c(-c2ccc(O)cc2)oc2cc(C(C)C)ccc2c1=O |  | 25 |  |  |  |  |  |  |  |
| COc1ccc(-c2oc3cc(O)cc(O)c3c(=O)c2OC)cc1OC |  | 50 |  |  |  |  |  |  | 2.5 |
| COc1cc(O)c2c(=O)c(OC)c(-c3ccc(OC)c(OC)c3)oc2c1 [RETUSIN] | 1 | >50 |  |  |  |  |  |  |  |
| COc1ccc(-c2oc3cc(OC)cc(O)c3c(=O)c2OC)cc1 | 1 | >50 |  |  |  |  |  |  |  |
| COc1cc(O)c2c(=O)c(OC)c(-c3ccc(O)c(O)c3)oc2c1 | 1000000 | 10 | 0.3 | 10 (≈ 30.3 µM) | 33.3 |  |  |  | 0.5 |
| COc1c(-c2ccc(O)cc2)oc2cc(C)ccc2c1=O |  | 25 | 2 | 25 (≈ 88.6 µM) | 12.5 | 25 | 25 | 1 | 4 |
| COc1ccc(-c2oc3cc(C)ccc3c(=O)c2OC)cc1 | 1 | 100 |  |  |  |  |  |  |  |
| COc1ccc(-c2oc3c(OC)c(O)cc(O)c3c(=O)c2OC)cc1 | 1 | >10 |  |  |  |  |  |  |  |

| SMILES | Reduction factor (Enterovirus C [1]) | Max non-toxic dose (Enterovirus C [2]) [µg/mL] | ED99 (Enterovirus C [3]) [µg/mL] | CC50 [4] [µg/mL] | selectivity ratio [5] | ED99 (Human rhinovirus sp. [6]) [µg/mL] | CyD50 (Human rhinovirus sp. [7]) [µg/mL] | selectivity ratio [8] | Minimal dose (Enterovirus C [9]) [µg/mL] |
| --- | --- | --- | --- | --- | --- | --- | --- | --- | --- |
| COc1c(-c2ccc(Cl)cc2)oc2cc(C)ccc2c1=O | 1 | 25 | <1000 | 100 (≈ 333 µM) |  |  |  |  |  |
| COc1c(-c2ccc(OC(C)=O)c(OC(C)=O)c2)oc2cc(OC(C)=O)cc(OC(C)=O)c2c1=O | 1000000 | >50 |  |  |  |  |  |  | 2 |
| Cc1ccc2c(=O)c(N)c(-c3ccc(O)cc3)oc2c1 |  |  |  | 10 (≈ 37.4 µM) |  |  |  |  |  |
| COc1ccc(-c2oc3ccc(O)cc3c(=O)c2OC)cc1 | 1 | 100 |  |  |  |  |  |  |  |
| COc1ccc2c(=O)c(OC)c(-c3ccc(O)cc3)oc2c1 |  | 50 | 2.5 | > 50 | > 20 | 10 | >50 | > 5 | 2.5 |
| COc1c(-c2ccc(O)cc2)oc2cc(I)ccc2c1=O | 10000 | 10 | 4 | 20 (≈ 50.7 µM) | 5 | <1000 | 20 |  | 10 |
| COc1ccc2oc(-c3ccc(O)cc3)c(OC)c(=O)c2c1 |  | 50 | 25 | 200 (≈ 670 µM) | 8 |  |  |  |  |
| COc1c(O)cc2oc(-c3ccc(O)cc3)c(OC)c(=O)c2c1O [3,6-DIMETHOXY KAEMPFEROL] | 100000 | 20 | 0.5 | 25 (≈ 75.7 µM) | 50 |  |  |  | 1 |
| COc1ccc(-c2oc3c(OC)c(OC)cc(O)c3c(=O)c2OC)cc1 |  | 7.5 |  |  |  |  |  |  |  |
| COc1c(-c2ccc(O)c(O)c2)oc2c(OC)c(O)cc(O)c2c1=O | 1000000 | 20 | 1.5 | 10 (≈ 28.9 µM) | 6.6 |  |  |  | 2 |
| COc1ccc(-c2oc3c(OC)c(OC)c(OC)c(O)c3c(=O)c2OC)cc1OC | 10000 | 50 |  |  |  |  |  |  | 50 |
| COc1c(-c2ccc(O)cc2)oc2ccc(C)cc2c1=O |  | 12 | 5 | 75 (≈ 266 µM) | 15 | <1000 | 75 |  |  |
| COc1c(-c2ccc(O)cc2)oc2cc(Br)ccc2c1=O | 10 | 30 | >30 | 30 (≈ 86.4 µM) | < 1 |  |  |  |  |
| COc1cc(O)c2c(=O)c(OC)c(-c3ccc(O)c(OC)c3)oc2c1 [PACHYPODOL] | 1000000 | 20 | 2.5 | 25 (≈ 72.6 µM) | 10 |  |  |  | 0.5 |
| COc1c(-c2ccc(O)cc2)oc2ccc(O)cc2c1=O |  | 10 | 2 | 3 (≈ 10.6 µM) | 1.5 | 10 | 15 | 1.5 | 5 |
| COc1ccc(-c2oc3cccc(OC)c3c(=O)c2OC)cc1 | 1 | 100 |  |  |  |  |  |  |  |
| COc1ccc(-c2oc3cc(O)cc(O)c3c(=O)c2OC)cc1 [ERMANIN] |  | 10 | 5 | 50 (≈ 159 µM) | 10 |  |  |  | 5 |
| COc1c(-c2ccc(O)cc2)oc2ccc(Cl)cc2c1=O |  | 100 | 6 | 100 (≈ 330 µM) | 16.7 | <1000 | 100 |  | 1.5 |
| Cc1ccc2c(=O)c(C)c(-c3ccc(O)cc3)oc2c1 |  |  |  | 100 (≈ 376 µM) |  | 25 | 100 |  |  |
